{"source": "ChEMBL document CHEMBL3526053", "about": "“Species-dependent uptake of glycylsarcosine but not oseltamivir in Pichia pastoris expressing the rat, mouse, and human intestinal peptide transporter PEPT1” (Drug Metab Dispos, 2012)", "assay_type_in_all_cases": "ADME", "key": {"[1]": {"target": "T1, Solute carrier family 15 member 1 (Mus musculus, UniProt Q9JIP7)", "T1 sequence (Q9JIP7 whole entry)": "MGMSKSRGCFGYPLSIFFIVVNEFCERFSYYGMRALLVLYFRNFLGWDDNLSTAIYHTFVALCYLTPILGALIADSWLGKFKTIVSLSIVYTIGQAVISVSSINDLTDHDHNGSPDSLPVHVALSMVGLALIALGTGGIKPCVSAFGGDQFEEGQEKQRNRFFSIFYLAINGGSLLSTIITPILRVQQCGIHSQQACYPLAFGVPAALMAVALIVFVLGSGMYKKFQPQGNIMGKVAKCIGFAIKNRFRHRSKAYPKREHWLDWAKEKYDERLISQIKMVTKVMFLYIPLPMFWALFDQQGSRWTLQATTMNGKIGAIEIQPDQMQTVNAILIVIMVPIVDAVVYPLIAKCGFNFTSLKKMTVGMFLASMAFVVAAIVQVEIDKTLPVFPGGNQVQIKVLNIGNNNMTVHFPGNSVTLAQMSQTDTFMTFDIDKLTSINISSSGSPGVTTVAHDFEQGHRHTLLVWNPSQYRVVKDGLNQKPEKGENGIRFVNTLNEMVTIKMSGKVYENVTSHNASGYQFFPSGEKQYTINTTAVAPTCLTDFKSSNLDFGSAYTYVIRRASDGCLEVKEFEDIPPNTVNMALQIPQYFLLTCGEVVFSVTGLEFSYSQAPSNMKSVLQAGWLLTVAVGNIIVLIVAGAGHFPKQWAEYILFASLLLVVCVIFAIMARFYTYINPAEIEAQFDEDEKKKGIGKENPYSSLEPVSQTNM", "assay": "Drug uptake in Pichia pastoris GS115 expressing mouse recombinant PEPT1 at 5 uM after 30s by dual-channel liquid scintillation counting analysis in presence of valacyclovir relative to control", "conditions": "in vivo, 0.5 min", "how_it_was_run": "(§1)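 [3H]GlySar 5.0 µM final, 30-s uptake at 24°C in 100 mM potassium phosphate pH 6.5, with or without a potential inhibitor at 10 mM. Cells are methanol-induced transformants. Values are vector-subtracted and expressed as percent of buffer control. Mean ± SE (n=3). ANOVA with Dunnett's test.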"}, "[2]": {"target": "T2, Solute carrier family 15 member 1 (Homo sapiens, UniProt P46059)", "T2 sequence (P46059 whole entry)": "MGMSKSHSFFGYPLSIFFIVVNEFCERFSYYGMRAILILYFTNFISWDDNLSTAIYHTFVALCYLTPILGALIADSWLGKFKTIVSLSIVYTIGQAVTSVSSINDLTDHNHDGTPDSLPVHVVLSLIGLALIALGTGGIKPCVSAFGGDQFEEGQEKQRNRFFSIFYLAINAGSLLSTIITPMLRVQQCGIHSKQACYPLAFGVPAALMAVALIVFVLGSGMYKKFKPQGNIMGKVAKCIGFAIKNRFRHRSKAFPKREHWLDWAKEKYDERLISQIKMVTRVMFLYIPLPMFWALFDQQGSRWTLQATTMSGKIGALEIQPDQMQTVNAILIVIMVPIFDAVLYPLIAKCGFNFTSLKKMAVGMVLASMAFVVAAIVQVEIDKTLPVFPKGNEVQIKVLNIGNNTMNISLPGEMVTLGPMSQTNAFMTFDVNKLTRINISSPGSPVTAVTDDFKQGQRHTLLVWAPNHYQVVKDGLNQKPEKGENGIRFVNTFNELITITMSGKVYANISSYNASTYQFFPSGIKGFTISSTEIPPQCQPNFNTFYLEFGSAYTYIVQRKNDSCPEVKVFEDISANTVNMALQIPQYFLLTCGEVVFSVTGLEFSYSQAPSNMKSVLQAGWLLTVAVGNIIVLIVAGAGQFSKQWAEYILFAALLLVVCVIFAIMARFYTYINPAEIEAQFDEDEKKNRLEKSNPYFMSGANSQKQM", "assay": "Drug uptake in Pichia pastoris GS115 expressing human recombinant PEPT1 at 5 uM after 30s by dual-channel liquid scintillation counting analysis in presence of cephalothin relative to control", "conditions": "0.5 min", "how_it_was_run": "as §1"}, "[3]": {"target": "T1, Solute carrier family 15 member 1", "assay": "Drug uptake in Pichia pastoris GS115 expressing mouse recombinant PEPT1 at 5 uM after 30s by dual-channel liquid scintillation counting analysis in presence of cephalothin relative to control", "conditions": "0.5 min", "how_it_was_run": "as §1"}, "[4]": {"target": "T3, Solute carrier family 15 member 1 (Rattus norvegicus, UniProt P51574)", "T3 sequence (P51574 whole entry)": "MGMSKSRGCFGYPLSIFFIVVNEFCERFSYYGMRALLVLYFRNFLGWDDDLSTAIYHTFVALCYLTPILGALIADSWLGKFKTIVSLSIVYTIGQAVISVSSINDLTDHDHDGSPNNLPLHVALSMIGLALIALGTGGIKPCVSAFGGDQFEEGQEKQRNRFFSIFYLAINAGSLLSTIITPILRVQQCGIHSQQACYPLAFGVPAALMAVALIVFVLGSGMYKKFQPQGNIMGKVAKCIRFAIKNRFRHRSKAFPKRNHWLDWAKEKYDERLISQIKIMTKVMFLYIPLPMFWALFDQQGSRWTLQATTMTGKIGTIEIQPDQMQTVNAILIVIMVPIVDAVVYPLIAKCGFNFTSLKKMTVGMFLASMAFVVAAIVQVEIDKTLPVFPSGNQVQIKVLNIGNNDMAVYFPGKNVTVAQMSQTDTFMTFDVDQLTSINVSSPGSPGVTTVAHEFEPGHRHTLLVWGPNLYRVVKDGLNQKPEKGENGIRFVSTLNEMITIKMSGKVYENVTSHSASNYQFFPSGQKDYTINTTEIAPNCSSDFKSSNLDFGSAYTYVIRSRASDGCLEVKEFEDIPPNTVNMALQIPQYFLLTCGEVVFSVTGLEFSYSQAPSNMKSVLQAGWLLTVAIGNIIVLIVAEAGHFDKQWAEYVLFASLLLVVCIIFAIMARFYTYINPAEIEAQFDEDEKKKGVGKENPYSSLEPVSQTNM", "assay": "Drug uptake in Pichia pastoris GS115 expressing rat recombinant PEPT1 at 5 uM after 30s by dual-channel liquid scintillation counting analysis in presence of TEA relative to control", "conditions": "0.5 min", "how_it_was_run": "as §1"}, "[5]": {"target": "T4, PEPT1 (Homo sapiens, UniProt P46059)", "T4 sequence (P46059 whole entry)": "T2 sequence (P46059 whole entry)", "assay": "Drug uptake in Pichia pastoris GS115 expressing human recombinant PEPT1 at 5 uM after 30 mins by dual-channel liquid scintillation counting analysis relative to vector control", "conditions": "read-out: FC", "how_it_was_run": "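5.0 µM radiolabelled substrate ([3H]GlySar or [14C]oseltamivir) is incubated 30 min at 24°C with induced transformants in 100 mM potassium phosphate pH 6.5. Cell-associated radioactivity is counted by scintillation after standing 24 h and normalised to OD600. Results are compared with pPIC3.5K vector-alone cells. Mean ± SE (n=6).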"}, "[6]": {"target": "T2, Solute carrier family 15 member 1", "assay": "Drug uptake in Pichia pastoris GS115 expressing human recombinant PEPT1 at 5 uM after 30s by dual-channel liquid scintillation counting analysis in presence of L-histidine relative to control", "conditions": "0.5 min", "how_it_was_run": "as §1"}, "[7]": {"target": "T3, Solute carrier family 15 member 1", "assay": "Drug uptake in Pichia pastoris GS115 expressing rat recombinant PEPT1 at 5 uM after 30s by dual-channel liquid scintillation counting analysis in presence of L-histidine relative to control", "conditions": "in vivo, 0.5 min", "how_it_was_run": "as §1"}, "[8]": {"target": "T1, Solute carrier family 15 member 1", "assay": "Drug uptake in Pichia pastoris GS115 expressing mouse recombinant PEPT1 at 5 uM after 30s by dual-channel liquid scintillation counting analysis in presence of GlyPro relative to control", "conditions": "0.5 min", "how_it_was_run": "as §1"}}, "data": [{"smiles": "[3H]C(C(=O)O)N(C)C(=O)CN", "note": "(stereo not drawn)", "values": [{"measurement": "Drug uptake", "setting": "[1]", "value": 4.5, "unit": "%"}, {"measurement": "Drug uptake", "setting": "[2]", "value": 84.8, "unit": "%"}, {"measurement": "Drug uptake", "setting": "[3]", "value": 85, "unit": "%"}, {"measurement": "Drug uptake", "setting": "[4]", "value": 94.8, "unit": "%"}, {"measurement": "uptake ratio at 0.5 h, 5 µM", "setting": "[5]", "value": 30}, {"measurement": "Drug uptake", "setting": "[6]", "value": 122, "unit": "%"}, {"measurement": "Drug uptake", "setting": "[7]", "value": 113, "unit": "%"}, {"measurement": "Drug uptake", "setting": "[8]", "value": 1.9, "unit": "%"}]}]}
